Measurements taken from PMC8882712 (Cell chemical biology, 2021).
Values belong to the molecule of their own block, whether it stands above or below them.

Key:
[1] = target: T1, NSD3S (Homo sapiens, UniProt Q9BZ95); assay: Immunoblotting for NSD3S in 293FT cells; format: cell-based; conditions: 48-hour treatment; for NSD3 degradation (immunoblot): 293FT cells, indicated concentrations
T1 sequence (Q9BZ95 1-645 isoform Q9BZ95-3): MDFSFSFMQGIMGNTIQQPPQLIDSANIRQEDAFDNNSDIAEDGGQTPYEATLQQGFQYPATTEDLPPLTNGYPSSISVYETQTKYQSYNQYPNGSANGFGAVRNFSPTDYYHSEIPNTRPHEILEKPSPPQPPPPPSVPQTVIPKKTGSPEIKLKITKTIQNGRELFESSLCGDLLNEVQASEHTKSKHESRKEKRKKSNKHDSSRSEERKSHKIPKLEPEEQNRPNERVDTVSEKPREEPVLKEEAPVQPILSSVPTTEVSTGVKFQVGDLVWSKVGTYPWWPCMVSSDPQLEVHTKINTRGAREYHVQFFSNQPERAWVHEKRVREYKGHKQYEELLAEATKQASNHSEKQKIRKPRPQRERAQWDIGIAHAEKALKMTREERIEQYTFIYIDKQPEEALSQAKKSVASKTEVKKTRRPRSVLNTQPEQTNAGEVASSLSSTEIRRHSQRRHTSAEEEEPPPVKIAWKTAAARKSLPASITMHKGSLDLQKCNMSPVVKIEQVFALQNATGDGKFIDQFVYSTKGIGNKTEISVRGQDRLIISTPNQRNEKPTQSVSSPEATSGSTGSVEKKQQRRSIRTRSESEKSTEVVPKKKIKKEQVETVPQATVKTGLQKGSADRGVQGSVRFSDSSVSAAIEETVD
Method in brief: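 293FT cells were grown in DMEM with 10% FBS and 1% penicillin/streptomycin. NSD3 was detected by western blot with rabbit anti-NSD3 antibody, using rabbit anti-GAPDH as loading control and HRP-linked secondary antibodies.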

[2] = system: cMyc; assay: cMyc ubiquitination assay in EOL-1 cells; format: cell-based, human; conditions: 2.5 μM, 48-hour treatment
Method in brief: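 Lysates were heat-denatured 5 min at 95°C, diluted with EBC, sonicated and cleared. Immunoprecipitation with antibody ran overnight at 4°C, then protein A/G magnetic beads for 3 h at 4°C. Blots were probed with mouse anti-ubiquitin.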

[3] = system: EOL-1, RS4;11 and MM1.S cells; assay: Cell growth inhibition assay; format: cell-based, human; conditions: for EC50: Homo sapiens, 192 h, read-out: EC50 (growth inhibition)
Method in brief: (§1)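 Cells were kept in RPMI 1640 with 10% FBS and 1% penicillin/streptomycin. 0.5 million cells per well were seeded in triplicate and treated with various final compound concentrations, with compound-containing medium renewed every two days. Cultures were diluted to stay below 1×10^6/mL and counted automatically every two days. EC50 came from nonlinear regression over at least three experiments, given as mean ± SD.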

[4] = target: T2, NSD3 (Homo sapiens, UniProt Q9BZ95); assay: Ubiquitination assay of Flag-tagged NSD3S in 293FT cells; format: cell-based; conditions: 293FT cells expressing Flag-tagged NSD3S, 48-hour treatment
T2 sequence (Q9BZ95 1-645 isoform Q9BZ95-3): T1 sequence (Q9BZ95 1-645 isoform Q9BZ95-3)

[5] = system: cMyc; assay: Immunoblotting for cMyc protein levels; format: cell-based, human
Method in brief: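 cMyc was detected by western blot with rabbit anti-cMyc antibody, using rabbit anti-GAPDH as loading control. VHL status was checked with mouse anti-VHL. VHL was knocked out by CRISPR/Cas9 and compared with WT cells. EOL-1 and MM1.S cells were grown in RPMI 1640 and 293FT cells in DMEM, each with 10% FBS and 1% penicillin/streptomycin.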

[6] = system: K562 cells; assay: Cell growth inhibition assay in K562 cells; format: cell-based, human; conditions: 2.5 μM, ten days
Method in brief: as §1

[7] = system: CBLB, IFITM1, SELL and MAP7; assay: RT-qPCR and western blots of NSD3-upregulated gene targets; format: cell-based, human; conditions: EOL-1 or MM1.S cells, 2.5 μM, 48 hours, compared to BI-9321 and MS9715N
Method in brief: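 For mRNA, RT-qPCR relative expression was calculated by the 2−ΔΔCT method and normalized to the mean of beta-actin. For protein, western blots used rabbit anti-CBLB and rabbit anti-IFITM1 antibodies with rabbit anti-GAPDH as loading control. Cells were grown in RPMI 1640 with 10% FBS.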

[8] = system: EOL-1 and MM1.S cells; assay: Apoptosis induction; format: cell-based, human; conditions: 2.5 μM, four-day treatment
Method in brief: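 EOL-1 and MM1.S cells were grown in RPMI 1640 with 10% FBS and 1% penicillin/streptomycin. Lines were authenticated by genetic fingerprinting and screened monthly for mycoplasma. Apoptosis was assessed by western blot with rabbit anti-cleaved caspase-3 and anti-cleaved caspase-7 antibodies, detected with an HRP-linked anti-rabbit IgG secondary.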

[9] = target: T2, NSD3; assay: Immunoblotting for NSD3 degradation in hematological cancer cells; format: cell-based
[10] = system: EOL-1 cells; assay: Mass spectrometry-based global proteomic profiling; format: cell-based, human; conditions: 2.5 μM, 30 hours, more than 5,000 proteins detected
[11] = system: EOL-1 and MM1.S cells; assay: Colony formation assay; format: cell-based, human; conditions: 2.5 μM
Method in brief: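 20,000 cells per well were plated in triplicate. Medium containing compound or vehicle was replaced every four days. After 4 weeks, wells were stained with 100 μg/mL iodonitrotetrazolium chloride, and colonies were counted after overnight incubation.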

[12] = target: T3, NSD3 PWWP1 domain (Homo sapiens, UniProt Q9BZ95); assay: Isothermal titration calorimetry; format: binding
T3 sequence (Q9BZ95 247-402): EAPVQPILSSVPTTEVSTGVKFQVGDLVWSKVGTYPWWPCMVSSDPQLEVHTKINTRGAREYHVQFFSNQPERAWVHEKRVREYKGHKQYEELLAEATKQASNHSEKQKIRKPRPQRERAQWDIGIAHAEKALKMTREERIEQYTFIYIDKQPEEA

[13] = system: cancer cells; conditions: ref Bottcher et al., 2019; cited from earlier work

Structure (SMILES): Cc1cc(CNCCCC(=O)NCCCCCCCCC(=O)N[C@H](C(=O)N2C[C@H](O)C[C@H]2C(=O)NCc2ccc(-c3scnc3C)cc2)C(C)(C)C)cc(C)c1-c1ncn(C)c1-c1ccnc2cc(F)ccc12 [Compound 5, (2S,4R)-1-((S)-2-(9-(4-((4-(5-(7-fluoroquinolin-4-yl)-1-methyl-1H-imidazol-4-yl)-3,5-dimethylbenzyl)amino)butanamido)nonanamido)-3,3-dimethylbutanoyl)-4-hydroxy-N-(4-(4-methylthiazol-5-yl)benzyl)pyrrolidine-2-carboxamide]
NSD3 degradation (immunoblot) [1]: clearly induced NSD3 degradation at 10–40 μM

EC50 [3]: 2 to 4 µM
Dmax ([9]; MOLM-13, read-out: maximum degradation (Dmax)): > 80%
DC50 ([9]; read-out: half-maximal degradation concentration (DC50), MOLM13 cells, 48-hour treatment, mean ± SD from three independent experiments): 4.9 ± 0.4 µM
Structure (SMILES): Cc1cc(CNCCCC(=O)NCCCCCCCCC(=O)N[C@H](C(=O)N2C[C@H](O)C[C@H]2C(=O)N[C@@H](C)c2ccc(-c3scnc3C)cc2)C(C)(C)C)cc(C)c1-c1ncn(C)c1-c1ccnc2cc(F)ccc12 [MS9715, (2S,4R)-1-((S)-2-(9-(4-((4-(5-(7-fluoroquinolin-4-yl)-1-methyl-1H-imidazol-4-yl)-3,5-dimethylbenzyl)amino)butanamido)nonanamido)-3,3-dimethylbutanoyl)-4-hydroxy-N-((S)-1-(4-(4-methylthiazol-5-yl)phenyl)ethyl)pyrrolidine-2-carboxamide]
ubiquitination of cellular cMyc [2]: significantly enhanced
growth inhibitory activity ([3]; 2.5 μM, ten days, EOL-1, MM1.S and RS4;11 cells): effectively inhibited the growth
ubiquitination of cellular NSD3 [4]: induced ubiquitination of cellular NSD3 in a concentration-dependent manner
protein levels of cMyc ([5]; EOL-1 and MM1.S cells, 2.5 μM, 48 hours): significant decrease in the protein levels of cMyc
cMyc depletion in VHL-deficient cells ([5]; VHL-deficient EOL-1 and 293FT cells relative to WT, 48-hour treatment): almost completely diminished
growth inhibitory activity [6]: little growth inhibitory effect
suppression of expression of CBLB, IFITM1, SELL and MAP7 [7]: superior effect
induction of apoptosis [8]: induced a prominent increase of apoptosis
concentration-dependent depletion of cellular NSD3S ([9]; EOL-1, MM1.S and MOLM13 cells, 48-hour treatment): concentration-dependent depletion of cellular NSD3S
depletion of NSD3S and NSD3L isoforms ([9]; EOL-1 and MM1.S cells): led to depletion of both NSD3S and NSD3L isoforms
time-dependent NSD3S degradation ([9]; EOL-1 and MM1.S cells, 2.5 μM): significant degradation occurring at as early as 24 hours
NSD3 degradation in VHL knockout cells ([1]; 293FT cells with CRISPR/Cas9-mediated KO of VHL vs WT): abrogated the MS9715-mediated NSD3 degradation
proteome-wide selectivity (significantly downregulated proteins) [10]: NSD3 was the only protein showing significant downregulation
colony-forming capabilities [11]: drastically decreased colony-forming capabilities

EC50 [3]: > 10 µM
Kd [12]: 1.62 ± 0.33 µM
Structure (SMILES): Cc1cc(CNCCCC(=O)NCCCCCCCCC(=O)N[C@H](C(=O)N2C[C@@H](O)C[C@@H]2C(=O)N[C@@H](C)c2ccc(-c3scnc3C)cc2)C(C)(C)C)cc(C)c1-c1ncn(C)c1-c1ccnc2cc(F)ccc12 [MS9715N, (2R,4S)-1-((S)-2-(9-(4-((4-(5-(7-fluoroquinolin-4-yl)-1-methyl-1H-imidazol-4-yl)-3,5-dimethylbenzyl)amino)butanamido)nonanamido)-3,3-dimethylbutanoyl)-4-hydroxy-N-((S)-1-(4-(4-methylthiazol-5-yl)phenyl)ethyl)pyrrolidine-2-carboxamide]
colony-forming capabilities [11]: little or no effect

NSD3 degradation (immunoblot) [1]: failed to degrade NSD3
Structure (SMILES): Cc1cc(CNCCCC(=O)NCCCCCNc2cccc3c2C(=O)N(C2CCC(=O)NC2=O)C3=O)cc(C)c1-c1ncn(C)c1-c1ccnc2cc(F)ccc12 (stereo not drawn) [Compound 2, N-(5-((2-(2,6-dioxopiperidin-3-yl)-1,3-dioxoisoindolin-4-yl)amino)pentyl)-4-((4-(5-(7-fluoroquinolin-4-yl)-1-methyl-1H-imidazol-4-yl)-3,5-dimethylbenzyl)amino)butanamide]

Structure (SMILES): Cc1cc(CN)cc(C)c1-c1ncn(C)c1-c1ccnc2cc(F)ccc12 [BI-9321, reference compound]
killing of cancer cells [13]: does not lead to effective killing of cancer cells
EC50 [3]: > 10 µM
colony-forming capabilities [11]: little or no effect

NSD3 degradation (immunoblot) [1]: failed to degrade NSD3
Structure (SMILES): Cc1cc(CNCCCC(=O)NCCOCCOCCNc2cccc3c2C(=O)N(C2CCC(=O)NC2=O)C3=O)cc(C)c1-c1ncn(C)c1-c1ccnc2cc(F)ccc12 (stereo not drawn) [Compound 1, N-(2-(2-(2-((2-(2,6-dioxopiperidin-3-yl)-1,3-dioxoisoindolin-4-yl)amino)ethoxy)ethoxy)ethyl)-4-((4-(5-(7-fluoroquinolin-4-yl)-1-methyl-1H-imidazol-4-yl)-3,5-dimethylbenzyl)amino) butanamide]

Structure (SMILES): Cc1cc(CNCCCC(=O)NCCCCNC(=O)C[C@H](NC(=O)[C@@H]2C[C@@H](O)CN2C(=O)[C@@H](NC(=O)C2(F)CC2)C(C)(C)C)c2ccc(-c3scnc3C)cc2)cc(C)c1-c1ncn(C)c1-c1ccnc2cc(F)ccc12 [Compound 6, (2S,4R)-1-((S)-2-(1-fluorocyclopropane-1-carboxamido)-3,3-dimethylbutanoyl)-N-((S)-3-((4-(4-((4-(5-(7-fluoroquinolin-4-yl)-1-methyl-1H-imidazol-4-yl)-3,5-dimethylbenzyl)amino)butanamido)butyl)amino)-1-(4-(4-methylthiazol-5-yl)phenyl)-3-oxopropyl)-4-hydroxypyrrolidine-2-carboxamide]
NSD3 degradation (immunoblot) [1]: did not lead to effective degradation of NSD3
